Source: ChEMBL document CHEMBL3621107, “Ring fusion strategy for synthesis and lead optimization of sulfur-substituted anthra[1,2-c][1,2,5]thiadiazole-6,11-dione derivatives as promising scaffold of antitumor agents” (Eur J Med Chem, 2015)

How the values were obtained:
Format in all cases: functional
[1] = tested on: CCRF-CEM; test: Cytotoxicity against human CCRF-CEM cells after 48 hrs by SRB assay
Method in brief: (§1)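 NCI-60 human tumour cell panel screen, second stage, run by the NCI Developmental Therapeutics Program. Compounds were tested at five concentrations (0.01, 0.1, 1, 10 and 100 μM). Percentage growth was plotted against log10 concentration for each cell line. GI50, TGI and LC50 were taken from these dose-response curves.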

[2] = tested on: HL-60(TB); test: Cytotoxicity against human HL-60(TB) cells after 48 hrs by SRB assay; conditions: HL-60, 48 h
Method in brief: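 NCI Developmental Therapeutics Program 60-cell-line screen, second stage: cells exposed to five concentrations (0.01, 0.1, 1, 10 and 100 μM). Growth is plotted against log10 concentration for each line, and GI50, TGI and LC50 are read from the dose-response curves.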

[3] = tested on: MOLT-4; test: Cytotoxicity against human MOLT4 cells after 48 hrs by SRB assay; conditions: MOLT-4, 48 h
Method in brief: (§2)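 Second-stage NCI-60 panel run by the NCI Developmental Therapeutics Program, covering nine tumour subpanels. Five concentrations were tested: 0.01, 0.1, 1, 10 and 100 μM. Percentage growth at each level was plotted against log10 drug concentration. GI50, TGI and LC50 were read from these dose-response curves. Subpanel MID values were divided into the full-panel MID to give selectivity ratios.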

[4] = tested on: HOP-62; test: Cytotoxicity against human HOP62 cells after 48 hrs by SRB assay; conditions: HOP-62, 48 h; method in brief: as §1
[5] = tested on: HOP-92; test: Cytotoxicity against human HOP92 cells after 48 hrs by SRB assay; conditions: HOP-92, 48 h; method in brief: as §1
[6] = tested on: NCI-H226; test: Cytotoxicity against human NCI-H226 cells after 48 hrs by SRB assay; conditions: NCI-H226, 48 h; method in brief: as §2
[7] = tested on: NCI-H23; test: Cytotoxicity against human NCI-H23 cells after 48 hrs by SRB assay; conditions: NCI-H23, 48 h; method in brief: as §2
[8] = tested on: NCI-H522; test: Cytotoxicity against human NCI-H522 cells after 48 hrs by SRB assay; conditions: NCI-H522, 48 h; method in brief: as §2
[9] = tested on: COLO 205; test: Cytotoxicity against human COLO205 cells after 48 hrs by SRB assay; conditions: COLO 205, 48 h; method in brief: as §1
[10] = tested on: HCC 2998; test: Cytotoxicity against human HCC2998 cells after 48 hrs by SRB assay; conditions: HCC 2998, 48 h; method in brief: as §1
[11] = tested on: SW-620; test: Cytotoxicity against human SW620 cells after 48 hrs by SRB assay; conditions: SW-620, 48 h
Method in brief: (§3)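 NCI-60 five-dose study run by NCI DTP at 0.01, 0.1, 1, 10 and 100 µM. Percentage growth at each level was plotted against log10 concentration for each line, and GI50, TGI and LC50 were read from the dose-response curves.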

[12] = tested on: SF-295; test: Cytotoxicity against human SF295 cells after 48 hrs by SRB assay; conditions: SF-295, 48 h; method in brief: as §2
[13] = tested on: SF-539; test: Cytotoxicity against human SF539 cells after 48 hrs by SRB assay; conditions: SF-539, 48 h; method in brief: as §2
[14] = tested on: SNB-75; test: Cytotoxicity against human SNB75 cells after 48 hrs by SRB assay; conditions: SNB-75, 48 h; method in brief: as §3
[15] = tested on: SK-MEL-5; test: Cytotoxicity against human SK-MEL-5 cells after 48 hrs by SRB assay; conditions: SK-MEL-5, 48 h; method in brief: as §2
[16] = tested on: UACC-257; test: Cytotoxicity against human UACC257 cells after 48 hrs by SRB assay; conditions: UACC-257, 48 h; method in brief: as §3
[17] = tested on: UACC-62; test: Cytotoxicity against human UACC62 cells after 48 hrs by SRB assay; conditions: UACC-62, 48 h; method in brief: as §3
[18] = tested on: IGROV-1; test: Cytotoxicity against human IGROV1 cells after 48 hrs by SRB assay; conditions: IGROV-1, 48 h; method in brief: as §1
[19] = tested on: OVCAR-3; test: Cytotoxicity against human OVCAR3 cells after 48 hrs by SRB assay; conditions: OVCAR-3, 48 h; method in brief: as §2
[20] = tested on: A498; test: Cytotoxicity against human A498 cells after 48 hrs by SRB assay; conditions: A498, 48 h; method in brief: as §1
[21] = tested on: CAKI-1; test: Cytotoxicity against human Caki1 cells after 48 hrs by SRB assay; conditions: CAKI-1, 48 h; method in brief: as §1
[22] = tested on: TK-10; test: Cytotoxicity against human TK10 cells after 48 hrs by SRB assay; conditions: TK-10, 48 h; method in brief: as §3
[23] = tested on: UO-31; test: Cytotoxicity against human UO31 cells after 48 hrs by SRB assay; conditions: UO-31, 48 h; method in brief: as §3
[24] = tested on: PC-3; test: Cytotoxicity against human PC3 cells after 48 hrs by SRB assay; conditions: PC-3, 48 h; method in brief: as §2
[25] = tested on: DU-145; test: Cytotoxicity against human DU145 cells after 48 hrs by SRB assay; conditions: DU-145, 48 h; method in brief: as §1
[26] = tested on: MCF7; test: Cytotoxicity against human MCF7 cells after 48 hrs by SRB assay; conditions: MCF7, 48 h; method in brief: as §1
[27] = Cytotoxicity against human CNS cancer cells assessed as growth inhibition after 48 hrs by SRB assay; conditions: Cancer cell lines
Method in brief: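 NCI-60 five-dose data (0.01–100 μM) were grouped by tumour subpanel. A subpanel mean (MID) of GI50 was computed for the CNS cancer lines. A selectivity ratio was obtained as full-panel MID divided by subpanel MID: 3–6 counts as moderate, >6 as high.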

Compound `CC(C)Sc1cc2c(c3nsnc13)C(=O)c1ccccc1C2=O` has an LC50 [1] greater than 100 µM, a TGI [1] of 0.58 µM and a GI50 [2] of 0.23 µM. The LC50 [2] was 40.8 µM, the TGI [2] was 0.617 µM and the GI50 [3] was 0.18 µM. The LC50 [3] was greater than 100 µM, the TGI [3] was 0.49 µM and the GI50 [4] was 2.1 µM. The LC50 [4] was 24.2 µM, the TGI [4] was 6.53 µM and the GI50 [5] was 0.32 µM. The LC50 (concentration giving 50% net cell kill) [5] was 14.5 µM, the TGI [5] was 2.18 µM and the GI50 [6] was 1.83 µM. For the same compound, the LC50 (concentration killing 50% of starting cells) [6] was 14.6 µM, the TGI [6] was 4.64 µM and the GI50 [7] was 0.56 µM. The LC50 [7] was 8.48 µM, the TGI [7] was 2.58 µM and the GI50 [8] was 2.38 µM. For the same compound, the LC50 (concentration giving 50% net cell kill) [8] was 9.96 µM, the TGI [8] was 4.87 µM and the GI50 [9] was 13.3 µM. It also gave an LC50 [9] of 51 µM, a TGI [9] of 20.6 µM and a GI50 [10] of 3.46 µM. It also gave an LC50 [10] of 34.9 µM, a TGI [10] of 11.1 µM and a GI50 [11] of 0.43 µM. It also gave an LC50 (50% lethal concentration) [11] of 11.7 µM, a TGI [11] of 2.21 µM and a GI50 [12] of 1.88 µM. The LC50 [12] was 9.83 µM, the TGI [12] was 4.3 µM and the GI50 [13] was 1.73 µM. It also gave an LC50 [13] of 7.14 µM, a TGI [13] of 3.51 µM and a GI50 [14] of 0.52 µM. It also gave an LC50 (concentration killing 50% of cells) [14] of 23.9 µM, a TGI [14] of 3.95 µM and a GI50 [15] of 1.29 µM. For the same compound, the LC50 [15] was 5.23 µM, the TGI [15] was 2.6 µM and the GI50 [16] was 0.57 µM. The LC50 [16] was 4.47 µM, the TGI [16] was 1.88 µM and the GI50 [17] was 1.35 µM. It also gave an LC50 [17] of 5.26 µM, a TGI [17] of 2.67 µM and a GI50 [18] of 0.96 µM. It also gave an LC50 [18] of 9.18 µM, a TGI [18] of 3.01 µM and a GI50 [19] of 0.25 µM. The TGI [19] was 0.638 µM, the CC50 ([19]; read-out: LC50 (the source's name)) was 2.98 µM and the GI50 [20] was 0.56 µM. It also gave an LC50 (concentration killing 50% of cells) [20] of 23.6 µM, a TGI [20] of 4.28 µM and a GI50 [21] of 0.59 µM. For the same compound, the LC50 (concentration causing 50% net cell kill) [21] was 9.08 µM, the TGI [21] was 2.59 µM and the GI50 [22] was 5.68 µM. For the same compound, the LC50 (concentration killing 50% of cells) [22] was 87.6 µM, the TGI [22] was 18 µM and the GI50 [23] was 1.16 µM. It also gave an LC50 [23] of 11.9 µM, a TGI [23] of 3.56 µM and a GI50 [24] of 0.25 µM. It also gave an LC50 (concentration killing 50% of cells) [24] of 75.4 µM, a TGI [24] of 1.38 µM and a GI50 [25] of 1.45 µM. The LC50 [25] was 26.4 µM, the TGI [25] was 6.64 µM and the GI50 [26] was 1.71 µM. For the same compound, the LC50 (concentration killing 50% of cells) [26] was 8.42 µM, the TGI [26] was 3.8 µM and the GI50 [27] was 1.79 µM.
